Data reported in ChEMBL document CHEMBL4610039, “Design, synthesis and apoptosis-related antiproliferative activities of chelidonine derivatives” (Bioorg Med Chem Lett, 2020).

What was measured:
HepG2 = experiment: Antiproliferative activity against human HepG2 cells assessed as reduction in cell growth after 72 hrs by MTT assay; type: functional, cell-based; conditions: HepG2, 72 h
Procedure, shortened: (§1)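 Human HepG2, MCF-7, HCT-116 and K562 tumour cells plus normal L-02 hepatocytes and PBMCs were exposed to compounds for 72 h and growth was read by MTT. 5-Fu served as positive control. IC50 is the concentration inhibiting 50% of cell growth, given as mean ± standard deviation of three independent experiments.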

MCF7 = experiment: Antiproliferative activity against human MCF7 cells assessed as reduction in cell growth after 72 hrs by MTT assay; type: functional, cell-based; conditions: MCF7, 72 h; procedure, shortened: as §1
HCT-116 = experiment: Antiproliferative activity against human HCT116 cells assessed as reduction in cell growth after 72 hrs by MTT assay; type: functional, cell-based; conditions: HCT-116, 72 h; procedure, shortened: as §1
K562 = experiment: Antiproliferative activity against human K562 cells assessed as reduction in cell growth after 72 hrs by MTT assay; type: functional, cell-based; conditions: K562, 72 h; procedure, shortened: as §1
L02 = experiment: Antiproliferative activity against human L02 cells assessed as reduction in cell growth after 72 hrs by MTT assay; type: functional, cell-based; conditions: L02, 72 h; procedure, shortened: as §1
PBMC = experiment: Cytotoxicity against human PBMC assessed as reduction in cell growth after 72 hrs by MTT assay; type: cell-based; procedure, shortened: as §1

| Structure (SMILES) | IC50 (HepG2) [µM] | IC50 (MCF7) [µM] | IC50 (HCT-116) [µM] | IC50 (K562) [µM] | IC50 (L02) [µM] | IC50 (PBMC) [µM] |
| --- | --- | --- | --- | --- | --- | --- |
| CN1Cc2c(ccc3c2OCO3)[C@H]2[C@@H](OC(=O)CCC(=O)OCCCCOc3no[n+]([O-])c3S(=O)(=O)c3ccccc3)Cc3cc4c(cc3[C@H]21)OCO4 | 6.39 | 4.78 | 8.27 | 2.91 | 19.7 | > 40 |
| CN1Cc2c(ccc3c2OCO3)[C@H]2[C@@H](OC(=O)CCCC(=O)OCCCCOc3no[n+]([O-])c3S(=O)(=O)c3ccccc3)Cc3cc4c(cc3[C@H]21)OCO4 | 19.6 | 6.81 | 19.1 | 6.14 | > 40 | > 40 |
| CN1Cc2c(ccc3c2OCO3)[C@H]2[C@@H](OC(=O)CCC(=O)NCCCOc3no[n+]([O-])c3S(=O)(=O)c3ccccc3)Cc3cc4c(cc3[C@H]21)OCO4 | 16.8 | 13.6 | 17.3 | 9.8 | 36.5 | > 40 |
| CN1Cc2c(ccc3c2OCO3)[C@H]2[C@@H](OC(=O)CCCC(=O)OCCOCCOc3no[n+]([O-])c3S(=O)(=O)c3ccccc3)Cc3cc4c(cc3[C@H]21)OCO4 | 6.55 | 6.55 | 8.47 | 2.6 | 16.5 | > 40 |
| CN1Cc2c(ccc3c2OCO3)[C@H]2[C@@H](OC(=O)CCCC(=O)OCCCCCCOc3no[n+]([O-])c3S(=O)(=O)c3ccccc3)Cc3cc4c(cc3[C@H]21)OCO4 | > 40 | 13.2 | > 40 | 9.59 | > 40 | > 40 |
| CN1Cc2c(ccc3c2OCO3)[C@H]2[C@@H](OC(=O)CCCC(=O)NCCCOc3no[n+]([O-])c3S(=O)(=O)c3ccccc3)Cc3cc4c(cc3[C@H]21)OCO4 | 10.7 | 5.29 | 7.25 | 3.18 | 19.9 | > 40 |
| CC(CNC(=O)CCC(=O)O[C@H]1Cc2cc3c(cc2[C@@H]2[C@H]1c1ccc4c(c1CN2C)OCO4)OCO3)Oc1no[n+]([O-])c1S(=O)(=O)c1ccccc1 (stereo partly specified) | 19.4 | 8.37 | 16.4 | 6.94 | > 40 | > 40 |
| CN1Cc2c(ccc3c2OCO3)[C@H]2[C@@H](OC(=O)CCC(=O)OCCCCCCOc3no[n+]([O-])c3S(=O)(=O)c3ccccc3)Cc3cc4c(cc3[C@H]21)OCO4 | 9.45 | 7.94 | 16.6 | 7.61 | > 40 | > 40 |
| CN1Cc2c(ccc3c2OCO3)[C@H]2[C@@H](OC(=O)CCC(=O)OCCCOc3no[n+]([O-])c3S(=O)(=O)c3ccccc3)Cc3cc4c(cc3[C@H]21)OCO4 | 10.5 | 3.68 | 15.7 | 3.08 | 14.6 | > 40 |
| O=c1[nH]cc(F)c(=O)[nH]1 [FLUOROURACIL] | 32.6 | 26.7 | 6.86 | 3.94 | > 40 | > 40 |
| CN1Cc2c(ccc3c2OCO3)[C@H]2[C@@H](OC(=O)CCC(=O)OCC#CCOc3no[n+]([O-])c3S(=O)(=O)c3ccccc3)Cc3cc4c(cc3[C@H]21)OCO4 | 14.4 | 5.41 | 23.5 | 3.78 | 28.2 | > 40 |
| CN1Cc2c(ccc3c2OCO3)[C@H]2[C@@H](OC(=O)CCCC(=O)NCCOc3no[n+]([O-])c3S(=O)(=O)c3ccccc3)Cc3cc4c(cc3[C@H]21)OCO4 | 26.4 | 14.6 | > 40 | 12.1 | > 40 | > 40 |
| CN1Cc2c(ccc3c2OCO3)[C@H]2[C@@H](OC(=O)CCC(=O)OCCOCCOc3no[n+]([O-])c3S(=O)(=O)c3ccccc3)Cc3cc4c(cc3[C@H]21)OCO4 | 8.65 | 8.92 | 8.68 | 4.52 | 23.9 | > 40 |
| CN1Cc2c(ccc3c2OCO3)[C@@H]2[C@H]1c1cc3c(cc1C[C@@H]2O)OCO3 [CHELIDONINE] | > 40 | > 40 | > 40 | 17.7 | > 40 | > 40 |
| CN1Cc2c(ccc3c2OCO3)[C@H]2[C@@H](OC(=O)CCC(=O)NCCOc3no[n+]([O-])c3S(=O)(=O)c3ccccc3)Cc3cc4c(cc3[C@H]21)OCO4 | 11.4 | 7.94 | 11.5 | 3.17 | 27.7 | > 40 |
| CC(CNC(=O)CCCC(=O)O[C@H]1Cc2cc3c(cc2[C@@H]2[C@H]1c1ccc4c(c1CN2C)OCO4)OCO3)Oc1no[n+]([O-])c1S(=O)(=O)c1ccccc1 (stereo partly specified) | 7.59 | 4.92 | 12.2 | 2.68 | 23.4 | > 40 |
